Screening results: PubChem, Johns Hopkins Ion Channel Center
TRPC4 agonist = activators of mouse TRPC4 channel, primary screen, Fluo4 calcium, HEK293 TRPC4beta/mu-opioid cells | Fluo4 calcium fluorescence; stronger effect = higher value | Short transient receptor potential channel 4 (Mus musculus), Q9QUQ5 | AID 2237, 2010 | B-score at 10 µM | actives 0.49% (n = 310,000);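 active means B-score above 5 SD of library B-scores, and initial fluorescence ratio not above library mean plus 5 SD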;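 further: positive B-score marks a calcium rise read as TRPC4 activation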
Target sequence (Q9QUQ5 whole entry, looked up): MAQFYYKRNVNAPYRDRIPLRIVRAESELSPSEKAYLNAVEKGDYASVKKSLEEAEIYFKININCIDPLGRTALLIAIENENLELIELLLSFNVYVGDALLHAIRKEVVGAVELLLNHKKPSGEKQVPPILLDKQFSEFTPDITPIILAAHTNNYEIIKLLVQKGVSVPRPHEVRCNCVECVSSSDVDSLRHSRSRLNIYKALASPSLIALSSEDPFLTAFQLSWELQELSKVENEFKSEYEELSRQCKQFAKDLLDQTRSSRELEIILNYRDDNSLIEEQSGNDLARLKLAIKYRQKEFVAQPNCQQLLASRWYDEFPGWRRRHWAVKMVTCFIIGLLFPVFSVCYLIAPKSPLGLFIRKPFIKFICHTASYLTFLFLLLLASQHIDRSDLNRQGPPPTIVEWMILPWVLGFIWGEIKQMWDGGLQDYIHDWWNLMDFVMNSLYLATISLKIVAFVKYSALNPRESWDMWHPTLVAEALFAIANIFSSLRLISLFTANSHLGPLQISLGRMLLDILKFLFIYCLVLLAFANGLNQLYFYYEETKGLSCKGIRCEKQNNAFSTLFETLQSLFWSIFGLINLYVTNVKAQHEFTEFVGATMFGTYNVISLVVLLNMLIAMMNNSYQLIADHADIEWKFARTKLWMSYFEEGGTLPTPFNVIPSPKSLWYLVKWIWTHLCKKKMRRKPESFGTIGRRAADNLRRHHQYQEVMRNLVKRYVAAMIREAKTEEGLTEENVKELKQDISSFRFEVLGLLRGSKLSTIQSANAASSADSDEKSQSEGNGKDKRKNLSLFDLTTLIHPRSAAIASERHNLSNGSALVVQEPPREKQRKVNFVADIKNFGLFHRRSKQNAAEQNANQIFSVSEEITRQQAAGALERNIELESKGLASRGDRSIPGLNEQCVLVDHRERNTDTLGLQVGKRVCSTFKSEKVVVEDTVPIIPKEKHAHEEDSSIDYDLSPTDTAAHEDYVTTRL
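Test system: HEK293 cells stably co-expressing mouse TRPC4beta and mu-opioid receptor | Schedule: Fluo4 dye loading 45 min at room temperature, 110 s recording | Measured by: Kinetic Fluo4 calcium fluorescence, 5 s baseline at 1 Hz | Evaluation: B score of integrated ratio | Controls: Buffer (low) and maximal DAMGO (high)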
TRPC4 block = inhibitors of mouse TRPC4 channel, primary screen, Fluo4 calcium, HEK293 TRPC4beta/mu-opioid cells; Short transient receptor potential channel 4 (Mus musculus), Q9QUQ5; actives 0.39% (n = 300,000); B-score at 10 µM; DAMGO-evoked Fluo4 calcium flux; stronger effect = lower value;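 active means B-score over 3 SD under the library average, no early fluorescence shift, positive overall ratio signal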
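Test system – stable TRPC4beta/mu-opioid receptor HEK293 cells · Probe or stimulus – DAMGO, a submaximal dose followed by a maximal one · Dosing – one concentration per compound · Signal – Fluo4 calcium fluorescence by kinetic imaging, 5 s 1 Hz baseline · Evaluation – per-well B score of integrated baseline-normalized Fluo4 ratio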
TRPC6 inh = mouse TRPC6 channel inhibitors, primary screen, cell-based, HEK293, membrane potential dye | Short transient receptor potential channel 6 (Mus musculus), Q61143 | ACh-evoked depolarization; stronger effect = lower value | B-score at 10 µM | actives 1.1% (n = 310,000) | AID 2553, 2010;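 active means B-score under library mean minus 3 SD, initial fluorescence not abnormally high, positive integrated signal ratio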;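 further: B-score derived from integrated fluorescence ratio over the kinetic read; more negative B-score means stronger inhibition of depolarization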
TRPC4 PAM = positive allosteric modulators of TRPC4, primary screen, cell-based, mouse TRPC4beta, HEK293 mu-opioid, Fluo-4 calcium. Short transient receptor potential channel 4 (Mus musculus), Q9QUQ5. DAMGO EC20, Fluo-4 Ca2+ flux; stronger effect = higher value. B-score at 10 µM. actives 0.42% (n = 310,000);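 active means B-score of calcium response area above 5 SD of library B-scores, with initial fluorescence ratio within 5 SD of library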
TRPC6 activator = mouse TRPC6 channel activators, primary screen, cell-based, HEK293, membrane potential dye; HEK293-TRPC6 membrane potential dye fluorescence; stronger effect = higher value; B-score at 10 µM; actives 0.13% (n = 310,000); AID 2550, 2010;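 active means B-score of the integrated fluorescence ratio above library mean plus 3 SD, and starting fluorescence ratio within library mean plus 5 SD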;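 further: higher score means more depolarization so channel activation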
TRPC4 sel inh 2 = second check of whether TRPC6 inhibitors also affect mouse TRPC4 | shares compounds with TRPC6 inh | HEK293 TRPC4/MOR, membrane potential dye fluorescence; channel activated by saturating DAMGO dose | inhibition, % at 10 µM | actives 42% (n = 920) | AID 2776;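 active means compounds whose fluorescence signal differed from control wells by over 3 SD, either direction, in both duplicate plates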
TRPC4 spec = mouse TRPC4 modulation by TRPC6 hits, confirmation, selectivity assay for TRPC6 inhibitor project, cell-based, HEK293 TRPC4/mu-opioid, membrane potential dye; actives 61% (n = 920); activity change, negative = inhibition, % at 10 µM; membrane potential fluorescence; shares compounds with TRPC6 inh;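 active means rise or fall in signal beyond 3 SD of buffer-only wells in both replicate plates, either sign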;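 further: integrated kinetic ratio of fluorescence range over baseline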
HEK293 MPD ctr 2-1 = nonspecific membrane potential effects, parental HEK293, confirmation, counter-screen for TRPC6 inhibitor project, cell-based, second counter screen. parental HEK293 membrane potential dye fluorescence; maximal acetylcholine challenge after compound addition. shares compounds with TRPC6 inh. signal change vs control, % at 10 µM. actives 31% (n = 920);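 active means membrane potential signal moving either way by over 3 SD of the maximum-effect control, in both duplicate plates, meaning non-specific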
HEK293 MPD ctr-1 = membrane potential modulation in parental HEK293, confirmation, counter-screen for TRPC6 inhibitor project, cell-based | shares compounds with TRPC6 inh | actives 60% (n = 920) | membrane potential signal change, % at 10 µM | parental HEK293 membrane potential dye fluorescence;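 active means membrane potential signal shifting up or down by more than 3 SD of buffer-only wells, on both duplicate plates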
HEK293 MPD ctr-2 = parental HEK293 membrane potential modulation, confirmation, counter-screen for TRPC6 modulator project, cell-based; shares compounds with TRPC6 inh; membrane potential dye fluorescence; membrane potential signal change, % at 10 µM; actives 51% (n = 2,400);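 active means membrane potential signal moves up or down beyond 5 SD from buffer-only wells, on both duplicate plates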
HEK293 MPD ctr 2-2 = parental HEK293 nonspecific activity of TRPC6 modulators, second screen. shares compounds with TRPC6 inh. membrane potential dye fluorescence; after compound, maximal acetylcholine stimulation. inhibition, % at 10 µM. actives 14% (n = 2,400). AID 488926;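 active means membrane potential signal drops by more than 5 SD from the mean control signal, in both duplicate plates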
TRPC4 ctr mod = TRPC4 modulation by TRPC6 hit compounds, confirmation, selectivity assay for TRPC6 modulator project, cell-based, HEK293 TRPC4/mu-opioid, membrane potential dye, mouse | shares compounds with TRPC6 inh | membrane potential fluorescence | percent change from control (negative = decrease, positive = increase), % at 10 µM | actives 69% (n = 2,400);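 active means membrane potential signal moved up or down beyond 5 SD of buffer control wells, in both duplicate plates, actives on both sides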
TRPC4/MOR inh 2 = mouse TRPC4 off-target activity of TRPC6 modulators, second screen; shares compounds with TRPC6 inh; HEK293 TRPC4/mu-opioid, membrane potential dye fluorescence; stimulated with maximal-effect DAMGO; inhibition, % at 10 µM; actives 55% (n = 2,400); AID 488928;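 active means drop in membrane potential signal beyond 5 SD of the control wells in both duplicate plates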;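 further: TRPC4 counter screen for TRPC6 hits run under conditions tuned for TRPC6 not TRPC4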
TRPC6 block conf = mouse TRPC6 channel inhibitors, confirmation, HEK293 cells, membrane potential dye, duplicate | inhibition, % at 10 µM | actives 43% (n = 3,300) | ACh-evoked depolarization | shares compounds with TRPC6 inh;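 active means fluorescence ratio falls more than 5 SD below the full-stimulation control mean, in both duplicate runs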;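 further: integrated fluorescence ratio of peak minus minimum over baseline after agonist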
TRPC6 act conf = mouse TRPC6 channel activators, confirmation, HEK293 cells, membrane potential dye, duplicate; shares compounds with TRPC6 inh; activation, % at 10 µM; AID 488961, 2010; HEK293-TRPC6 membrane potential dye fluorescence, FDSS; actives 11% (n = 2,800);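 active means ratio signal rise beyond 5 SD above unstimulated control wells' mean, seen in both duplicate runs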
Large screens that a line does not name were inactive (follow-up assays come after a bar, where shown). Rows were chosen to be rich in hits. Some 2.3% of all compounds tested hit in one or more screens of this group.

CCOc1ccc(-n2c(SCC(N)=O)nc3sc4c(c3c2=O)CCN(C)C4)cc1	none
C/C(N)=C(/C#N)C(=O)COC(=O)C(NS(=O)(=O)c1ccc(Cl)cc1)C(C)O (configuration not stated)	TRPC6 inh -5.4 | HEK293 MPD ctr-2 inactive | HEK293 MPD ctr 2-2 inactive | TRPC4 ctr mod inactive | TRPC4/MOR inh 2 inactive | TRPC6 block conf inactive | TRPC6 act conf inactive
O=C(c1cccc(-n2cccc2)c1)N1CCN(S(=O)(=O)c2c(F)cccc2F)CC1	TRPC6 inh -6.11 | HEK293 MPD ctr-2 inactive | HEK293 MPD ctr 2-2 inactive | TRPC4 ctr mod inactive | TRPC4/MOR inh 2 inactive | TRPC6 block conf 44.5%
CN1CCN(Cc2nc3ccccc3c(=O)n2CC#N)CC1	TRPC6 inh -6.86 | TRPC4 sel inh 2 inactive | TRPC4 spec inactive | HEK293 MPD ctr 2-1 inactive | HEK293 MPD ctr-1 inactive | TRPC6 block conf inactive | TRPC6 act conf inactive
Cc1ccccc1OCC(O)Cn1c(=N)n(Cc2ccccc2)c2ccccc21 (configuration not stated)	TRPC4 agonist 64, TRPC4 block -6, TRPC6 inh -5.1 | HEK293 MPD ctr-2 120% | HEK293 MPD ctr 2-2 inactive | TRPC4 ctr mod 40% | TRPC4/MOR inh 2 102% | TRPC6 block conf 70%
CCOC(=O)C1(CC2CC2)CCN(Cc2cn[nH]c2-c2cccc(F)c2)CC1	none
CCn1c(/C=C/Nc2ccccc2)[n+](CC)c2ccc(Cl)cc21	TRPC6 inh -5.2 | HEK293 MPD ctr-2 -186% | HEK293 MPD ctr 2-2 inactive | TRPC4 ctr mod -34% | TRPC4/MOR inh 2 56% | TRPC6 block conf 50% | TRPC6 act conf inactive
Cc1ccc2c(c1)NC(=O)C(CC(=O)Nc1ccc(CN3CCC(C)CC3)cc1)O2 (configuration not stated)	TRPC6 inh -8.52 | TRPC4 sel inh 2 inactive | TRPC4 spec inactive | HEK293 MPD ctr 2-1 -4.5% | HEK293 MPD ctr-1 inactive | TRPC6 block conf 78.5% | TRPC6 act conf inactive
CCOC(=O)CC1(NC(=O)C2CCC(=O)N(CCc3ccccc3)C2)CCCCC1 (configuration not stated)	none
CCN(CC)S(=O)(=O)N1CCC(C(=O)NCc2ccc(C)cc2)CC1	none
Cc1ccc2nc3c(cc(C(=O)NCCc4ccccc4)c(=N)n3CCCN3CCOCC3)c(=O)n2c1	TRPC6 inh -5.98 | HEK293 MPD ctr-2 inactive | HEK293 MPD ctr 2-2 inactive | TRPC4 ctr mod inactive | TRPC4/MOR inh 2 53.5% | TRPC6 block conf inactive | TRPC6 act conf inactive
COc1ccccc1OCC(O)Cn1c(=N)n(Cc2ccccc2)c2ccccc21 (configuration not stated)	TRPC6 inh -6.4 | HEK293 MPD ctr-2 122% | HEK293 MPD ctr 2-2 inactive | TRPC4 ctr mod 46% | TRPC4/MOR inh 2 102% | TRPC6 block conf 52%
CCCn1ncc(OC)c(Cl)c1=O	none
CCCNC(=O)NNC(=O)c1ccc(F)cc1	none
Cc1c(Cl)cccc1Nc1nc(NCCO)c2ccccc2n1	TRPC6 inh -6.9 | TRPC4 sel inh 2 51.0% | TRPC4 spec inactive | HEK293 MPD ctr 2-1 inactive | HEK293 MPD ctr-1 inactive | TRPC6 block conf inactive | TRPC6 act conf inactive
CC(=O)Oc1ccc(C(=O)Nc2ccc(S(=O)(=O)NCC3CCCO3)cc2)cc1 (configuration not stated)	none
COc1ccc(OC)c2c(C)cc(N3CCCN(C)CC3)nc12	TRPC6 inh -10.6 | HEK293 MPD ctr-2 -246.5% | HEK293 MPD ctr 2-2 74.5% | TRPC4 ctr mod -40.0% | TRPC4/MOR inh 2 69.0% | TRPC6 block conf 67.5% | TRPC6 act conf inactive
COc1ccc([N+](=O)[O-])cc1NC(=O)C(C)N1CCCC1 (configuration not stated)	TRPC6 inh -6.1 | HEK293 MPD ctr-2 inactive | HEK293 MPD ctr 2-2 86% | TRPC4 ctr mod inactive | TRPC4/MOR inh 2 inactive | TRPC6 block conf 72% | TRPC6 act conf inactive
COc1ccc(C2c3c(ncn(CCN4CCOCC4)c3=N)Oc3ccc4ccccc4c32)cc1OC (configuration not stated)	TRPC6 inh -5.13 | HEK293 MPD ctr-2 204.0% | HEK293 MPD ctr 2-2 inactive | TRPC4 ctr mod 34.0% | TRPC4/MOR inh 2 40.0% | TRPC6 block conf inactive
CC(C)(C)C(=O)Cn1c(=N)n(Cc2ccccc2)c2ccccc21	none
CCn1c(SCC(=O)Nc2ccc(C)cc2)nc2sc3c(c2c1=O)CCN(C)C3	none
Cc1ccn(CC(=O)NC2CC(C)(C)Cc3c2cnn3-c2ccc(F)cc2)n1 (configuration not stated)	none
